The values below come from the array DNA melting data of Ke et al. (doi:10.1101/2024.01.08.574731).

Data set [1] in a line: melting temperature; fluorescence melt of hairpins on a sequencing array, two-state fit, raised by 9.35 °C to match UV melts. The settings on record: sodium 0.088 M. An outline of the steps: (§1)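 Library hairpins on a sequenced MiSeq flow cell carried annealed Cy3 and quencher oligos, and their Cy3 fluorescence was imaged in 50 mM Na-HEPES pH 8.0 with 25 mM NaCl, in 2.5 °C steps up to 60 °C. Signals were normalised to Cy3 before quenching and to control constructs. Melting temperature and folding enthalpy were obtained from bootstrapped two-state fits, combined by inverse-variance weighting across four replicates, and the fitted temperatures were then raised by 9.35 °C to match UV melts.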

A short description of data set [2]: folding enthalpy; higher = less favourable; fluorescence melt of hairpins on a sequencing array, two-state fit. The settings on record: sodium 0.088 M. The method in brief: as §1

With CGCCACCGGAAACGGGCG (((..(((....)))))), the Tm in data set [1] stood at 49.3 °C. Further, the folding enthalpy in data set [2] was -26.2 kcal/mol.
For CGAACGGAAACGTGGTCG ((((((....)))..))), in data set [1], the Tm was found to be 32.7 °C. Moreover, in data set [2], the folding enthalpy was -12.7 kcal/mol.
The like results for GCGAGGCGAAAGCTACGC (((..((....))..))) were, in that order, 62 °C and -24.3 kcal/mol.
The like results for GATCGCATGTGCGATC ((((((....)))))) were, in that order, 68.3 °C and -37.8 kcal/mol.
For GGCTTTGGAAACAAAGTC (.(((((....))))).), in that order: 48.9 °C and -39.8 kcal/mol.
In the case of GCAAATGGAAACATTTAC (.(((((....))))).), in data set [1], the Tm was found to be 28.1 °C. For the same sequence, the folding enthalpy in data set [2] was -13.5 kcal/mol.
The like results for GAGGAGCGAAAGCTACTC (((.(((....))).))) were, in that order, 64.8 °C and -31.4 kcal/mol.
Take GATCTAGTAATAGATC ((((((....)))))): the Tm in data set [1] is 47.9 °C. Moreover, in data set [2], the folding enthalpy was -35.8 kcal/mol.
Regarding GCAAGAGGAAACTTTTGC ((((.((....)).)))), the Tm in data set [1] worked out at 39 °C. In data set [2], the folding enthalpy is -26 kcal/mol.
For GCCGGGGGAAACTCCGGC (((((.(....).))))), in that order: 68.5 °C and -39.3 kcal/mol.
In the case of GTGATAACGAAAGTTCAC (((..(((....)))))), the Tm in data set [1] is 37.5 °C. The folding enthalpy in data set [2] was -15.1 kcal/mol.
In the case of GTATCGGGAAACCGATGC (.(((((....))))).), in data set [1], the Tm is 53.3 °C. Also, in data set [2], the folding enthalpy is -22.2 kcal/mol.
For GTGGACCGAAAGGTTCAC (((.(((....))).))), in that order: 59.8 °C and -36.7 kcal/mol.
The like results for GAATGCGAAAGCACTTC ((((((....))).))) were, in that order, 40.9 °C and -16.2 kcal/mol.
For GCTTCGTCGAAAGACAGC (((..(((....)))))), in that order: 34.5 °C and -11.5 kcal/mol.
For GCCGCGCGAAAGCACTGC ((.(.((....)).).)), the Tm in data set [1] stood at 38.2 °C. In addition, the folding enthalpy in data set [2] is -18.7 kcal/mol.
For GCGTCTCCACGC ((((....)))), in that order: 52 °C and -21.4 kcal/mol.
For GAAGGGCGAAAGCCTTC (((.(((....)))))), in that order: 50.8 °C and -14.3 kcal/mol.
The like results for GGGATTCGAAAGAAACCC (((.(((....))).))) were, in that order, 50.6 °C and -48.4 kcal/mol.
Take GGGCGATCGAAAGATCCC (((..(((....)))))): the Tm in data set [1] was determined as 48.6 °C. For the same sequence, the folding enthalpy in data set [2] was -17.1 kcal/mol.
The like results for GTCTCCGAAAGGATAGAC ((((((....)))..))) were, in that order, 41 °C and -23.8 kcal/mol.
Consider CGATCGGAAACGATCTCG ((((((....)))..))), for which the Tm in data set [1] came to 36.9 °C. Besides, the folding enthalpy in data set [2] is -12.1 kcal/mol.
Take GAACCGGAAACGGTTC ((((((....)))))): the Tm in data set [1] is 67.4 °C. Moreover, the folding enthalpy in data set [2] was -33 kcal/mol.
For GCTGAGGCGAAAGCCAGC (((..(((....)))))), in that order: 52.8 °C and -22.3 kcal/mol.
The like results for GTACGCCGAAAGGCTTAC (((.(((....))).))) were, in that order, 46.3 °C and -21.5 kcal/mol.
The like results for GGCCAAACGAAAGTTGCC (((..(((....)))))) were, in that order, 44 °C and -22.6 kcal/mol.
With GTCCGCGAAAGCGAAGAC ((((((....)))..))), in data set [1], the Tm stood at 45.4 °C. Also, the folding enthalpy in data set [2] was -17.4 kcal/mol.
With GCATGGCGAAAGCAACGC ((.(.((....)).).)), the Tm in data set [1] was determined as 30.7 °C. For the same sequence, the folding enthalpy in data set [2] was -10.8 kcal/mol.
For GATCGTGCCCACGATC ((((((....)))))), in that order: 59.7 °C and -39.8 kcal/mol.
Take GTTTTAGCGAAAGCTAAC (((..(((....)))))): the Tm in data set [1] is 33 °C. Besides, in data set [2], the folding enthalpy is -13.2 kcal/mol.
The like results for GTTGGTGCGAAAGCAAAC (((..(((....)))))) were, in that order, 43 °C and -20.7 kcal/mol.
For GTTTCAGGAAACTGAGAC ((.((((....)))).)), in that order: 37.3 °C and -24.9 kcal/mol.
The like results for CGCATGCGGAAACGCGCG (((..(((....)))))) were, in that order, 52.1 °C and -20.8 kcal/mol.
Consider GTACACGAAAGTGTATAC ((((((....)))..))), for which, in data set [1], the Tm was found to be 43.6 °C. In addition, the folding enthalpy in data set [2] is -12.1 kcal/mol.
For the sequence CGACCCGGAAACGGTCG (((.(((....)))))), the Tm in data set [1] is 52.5 °C. Also, in data set [2], the folding enthalpy was -30.1 kcal/mol.
For GCCTTCGGAAACGGAGGC ((((.((....)).)))), in that order: 58.6 °C and -40.4 kcal/mol.
On to GGACATGGAAACATGTTC (.(((((....))))).), for which the Tm in data set [1] turned out to be 47.4 °C. In addition, in data set [2], the folding enthalpy was -27.6 kcal/mol.
For GGTTATGGAAACGTAACC (((((.(....).))))), in that order: 45.8 °C and -40.6 kcal/mol.
On to GTAGACGAAAGTCTTTAC ((((((....)))..))), for which the Tm in data set [1] was 29.3 °C. In data set [2], the folding enthalpy was -10.4 kcal/mol.
The like results for GCTTGTCCGAAAGGAAGC (((..(((....)))))) were, in that order, 36.1 °C and -17.7 kcal/mol.
Turning to GATCTTCGCGAAGATC ((((((....)))))), in data set [1], the Tm amounted to 55.3 °C. In addition, the folding enthalpy in data set [2] is -59 kcal/mol.
For GCGTGCATACGC ((((....)))), in that order: 68.7 °C and -24.6 kcal/mol.
For GGGCGTGGAAACGCGCCC (((((.(....).))))), in that order: 68.3 °C and -22.5 kcal/mol.
The like results for CAATCGAAAGATTG (((((....))))) were, in that order, 51.3 °C and -22.6 kcal/mol.
For GCGGCGCGAAAGCTCGGC ((.(.((....)).).)), in data set [1], the Tm is 44.4 °C. Moreover, the folding enthalpy in data set [2] was -17.4 kcal/mol.
For GCTCGGCGAAAGCTGCGC ((.(.((....)).).)), in that order: 56.2 °C and -17.4 kcal/mol.
Turning to GATCTTGGAAACAAGACC (.(((((....))))).), the Tm in data set [1] is 35.2 °C. In addition, the folding enthalpy in data set [2] was -17.4 kcal/mol.
Consider GGTTGCGGAAACGCAATC (.(((((....))))).), for which the Tm in data set [1] is 54.9 °C. In addition, the folding enthalpy in data set [2] was -28.9 kcal/mol.
For GGTCTTGAAAAAGACC ((((((....)))))), in that order: 57.2 °C and -40.4 kcal/mol.
The like results for GGGTGTGGAAACGTACCC ((((..(....)..)))) were, in that order, 45.5 °C and -28.7 kcal/mol.
With GGGCTTGGAAACAAGTCC ((.((((....)))).)), the Tm in data set [1] amounted to 54.6 °C. The folding enthalpy in data set [2] is -50.9 kcal/mol.
The like results for GCCTACGAAAGTACGGC ((((((....))).))) were, in that order, 51.5 °C and -28.8 kcal/mol.
For GCAGCCGAAAGGCATGC ((((((....))).))), in that order: 62 °C and -19.6 kcal/mol.
Turning to GTTACCCGAAAGGGAAAC (((.(((....))).))), the Tm in data set [1] was 48.6 °C. Further, the folding enthalpy in data set [2] is -21.6 kcal/mol.
As for GATCAGGGGCCTGATC ((((((....)))))), in data set [1], the Tm amounted to 53 °C. Also, the folding enthalpy in data set [2] is -33.1 kcal/mol.
The like results for GATCTGTTTCCAGATC ((((((....)))))) were, in that order, 49.3 °C and -34.9 kcal/mol.
On to GGGAATCCGAAAGGACCC (((..(((....)))))), for which the Tm in data set [1] is 38.1 °C. In addition, the folding enthalpy in data set [2] is -18.1 kcal/mol.
Consider GCGTGCGAAAGCATTCGC ((((((....)))..))), for which, in data set [1], the Tm stood at 52.4 °C. In data set [2], the folding enthalpy was -16.8 kcal/mol.
The like results for GTAACAGCGAAAGCTTAC (((..(((....)))))) were, in that order, 28.6 °C and -10.8 kcal/mol.
For GGAGACGCGAAAGCGTCC (((..(((....)))))), in that order: 45.3 °C and -7.09 kcal/mol.
The like results for GGAAGCGAAAGCTACTCC ((((((....)))..))) were, in that order, 30.8 °C and -13.3 kcal/mol.
In the case of GTGATTGGAAACAATCGC (.(((((....))))).), the Tm in data set [1] came to 49.1 °C. For the same sequence, in data set [2], the folding enthalpy was -40.7 kcal/mol.
For GATCTGCCCTCAGATC ((((((....)))))), in that order: 49.8 °C and -42.5 kcal/mol.
For GCTGTCGGAAACGACGGC ((.((((....)))).)), in that order: 64 °C and -34.2 kcal/mol.
For GCCTCCGAAAGGACCGGC ((((((....)))..))), in that order: 43.1 °C and -25 kcal/mol.
As for GGGAATGGAAACATTCCC (((((((....))))))), the Tm in data set [1] is 62 °C. The folding enthalpy in data set [2] is -54.2 kcal/mol.
In the case of GTCCTTCGAAAGAACGAC (((.(((....))).))), in data set [1], the Tm was determined as 33.5 °C. For the same sequence, the folding enthalpy in data set [2] is -23.3 kcal/mol.
The like results for GATCCTGCTAGGATC ((((((...)))))) were, in that order, 54.8 °C and -34 kcal/mol.
As for GAACGAGGAAACTCATTC (((.(((....))).))), in data set [1], the Tm was 24.8 °C. Moreover, the folding enthalpy in data set [2] is -15.5 kcal/mol.
The like results for GACGTGCGAAAGCAGGTC (((.(((....))).))) were, in that order, 62.4 °C and -36.2 kcal/mol.
Regarding GCACACGAAAGTGTATGC ((((((....)))..))), the Tm in data set [1] is 45.8 °C. Further, the folding enthalpy in data set [2] is -15.1 kcal/mol.
For GATCGAGGGTTCGATC ((((((....)))))), in that order: 50.9 °C and -36.9 kcal/mol.
The like results for GGTACCGAAAGGTTAACC ((((((....)))..))) were, in that order, 38.6 °C and -17.3 kcal/mol.
The like results for GTGATTGGAAACGATCAC (((((.(....).))))) were, in that order, 47.9 °C and -44.9 kcal/mol.
